Reference: ChEMBL document CHEMBL3616400, “Design, Synthesis, and Evaluation of Triazole Derivatives That Induce Nrf2 Dependent Gene Products and Inhibit the Keap1-Nrf2 Protein-Protein Interaction” (J Med Chem, 2015)
Active and inactive are the calls of the source. No cut-off for these calls is given here.

Experiments:
[1] = target: T1, Nuclear factor erythroid 2-related factor 2 (Mus musculus) (UniProt Q60795); assay: Activation of Nrf2 in mouse Hepa1c1c7 cells assessed as induction of NQO1 production at 10 uM after 24 hrs by MTT colorimetric assay relative to control; assay type: cell-based
T1 sequence (whole entry): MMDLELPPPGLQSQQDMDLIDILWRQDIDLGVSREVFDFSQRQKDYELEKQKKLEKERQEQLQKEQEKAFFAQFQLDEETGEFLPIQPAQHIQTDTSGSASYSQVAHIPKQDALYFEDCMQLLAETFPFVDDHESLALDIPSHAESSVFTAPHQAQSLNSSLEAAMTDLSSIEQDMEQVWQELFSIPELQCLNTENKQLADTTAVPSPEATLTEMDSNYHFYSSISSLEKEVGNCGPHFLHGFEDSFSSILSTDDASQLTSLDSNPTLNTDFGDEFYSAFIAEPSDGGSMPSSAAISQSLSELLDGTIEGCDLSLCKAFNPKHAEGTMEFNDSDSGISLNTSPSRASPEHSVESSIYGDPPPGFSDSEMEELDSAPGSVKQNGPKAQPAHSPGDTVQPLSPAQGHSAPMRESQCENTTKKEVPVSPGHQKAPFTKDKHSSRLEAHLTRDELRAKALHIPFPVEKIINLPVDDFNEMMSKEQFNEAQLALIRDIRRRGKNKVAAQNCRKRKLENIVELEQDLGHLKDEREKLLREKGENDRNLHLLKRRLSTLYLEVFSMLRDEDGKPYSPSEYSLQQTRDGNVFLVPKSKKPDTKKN
In short: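 Hepa1c1c7 mouse hepatoma cells treated at a fixed 10 µM for 24 h. NQO1 enzyme activity read by colorimetric induction assay and expressed as fold induction over control.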

[2] = target: Keap1/Nrf2 (Homo sapiens) (UniProt Q16236+Q14145); assay: Inhibition of kelch domain of Keap1 (unknown origin) interaction to high affinity ETGE motif from Nrf2 unknown origin) at 100 uM by fluorescence polarization assay; assay type: protein assay
Keap1/Nrf2 (Homo sapiens), sequence (Q14145 whole entry, looked up, the tested form may be a part): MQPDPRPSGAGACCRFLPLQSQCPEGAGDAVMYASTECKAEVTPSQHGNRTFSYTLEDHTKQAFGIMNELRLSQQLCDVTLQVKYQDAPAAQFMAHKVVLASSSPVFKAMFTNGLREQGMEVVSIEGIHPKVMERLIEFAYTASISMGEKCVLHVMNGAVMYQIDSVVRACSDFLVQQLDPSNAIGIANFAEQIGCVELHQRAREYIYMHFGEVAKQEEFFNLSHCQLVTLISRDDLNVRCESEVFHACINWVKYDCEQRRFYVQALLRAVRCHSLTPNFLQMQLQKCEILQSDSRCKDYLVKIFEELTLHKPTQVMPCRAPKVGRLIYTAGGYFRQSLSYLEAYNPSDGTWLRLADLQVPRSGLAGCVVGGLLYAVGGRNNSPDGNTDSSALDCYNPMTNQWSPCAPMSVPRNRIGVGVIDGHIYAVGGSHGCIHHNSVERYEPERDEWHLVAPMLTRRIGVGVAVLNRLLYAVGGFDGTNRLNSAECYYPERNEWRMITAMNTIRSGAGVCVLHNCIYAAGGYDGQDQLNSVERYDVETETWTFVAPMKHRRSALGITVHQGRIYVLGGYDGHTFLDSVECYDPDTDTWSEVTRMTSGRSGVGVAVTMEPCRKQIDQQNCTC
Keap1/Nrf2 (Homo sapiens), sequence (Q16236 whole entry, looked up, the tested form may be a part): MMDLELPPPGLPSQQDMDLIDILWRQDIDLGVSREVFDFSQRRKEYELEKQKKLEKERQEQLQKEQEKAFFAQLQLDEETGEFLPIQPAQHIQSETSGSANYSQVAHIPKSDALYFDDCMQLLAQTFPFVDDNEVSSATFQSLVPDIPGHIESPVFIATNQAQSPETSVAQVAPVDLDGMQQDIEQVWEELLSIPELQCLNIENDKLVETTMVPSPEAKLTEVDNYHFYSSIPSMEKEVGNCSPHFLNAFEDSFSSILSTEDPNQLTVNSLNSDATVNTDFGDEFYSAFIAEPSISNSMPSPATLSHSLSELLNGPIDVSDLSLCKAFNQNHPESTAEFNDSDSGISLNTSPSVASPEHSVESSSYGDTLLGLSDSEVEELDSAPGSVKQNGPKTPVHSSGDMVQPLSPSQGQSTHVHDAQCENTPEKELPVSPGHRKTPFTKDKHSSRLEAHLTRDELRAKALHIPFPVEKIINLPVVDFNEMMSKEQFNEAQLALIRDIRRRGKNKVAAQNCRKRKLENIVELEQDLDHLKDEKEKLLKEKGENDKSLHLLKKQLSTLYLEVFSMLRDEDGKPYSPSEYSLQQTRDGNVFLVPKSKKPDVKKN
In short: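 Fluorescence polarization competition. Keap1 Kelch domain with fluorescein-labelled ETGE peptide FITC-β-DEETGEF-OH (β = β-alanine). Displacement measured with a fixed 100 µM inhibitor; percent inhibition reported.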

[3] = target: T1, Nuclear factor erythroid 2-related factor 2 (Mus musculus); assay: Activation of Nrf2 in mouse Hepa1c1c7 cells assessed as concentration required to 2 fold induction of NQO1 production after 24 hrs by MTT colorimetric assay; assay type: cell-based
In short: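 Hepa1c1c7 mouse hepatoma cells exposed to a concentration range for 24 h. NQO1 enzymatic activity measured by colorimetric induction assay. Value reported as CD, the concentration giving a two-fold increase in NQO1 activity.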

Keap1/Nrf2 = Keap1/Nrf2 (Homo sapiens, UniProt Q14145); assay: Inhibition of kelch domain of Keap1 (unknown origin) interaction to high affinity ETGE motif from Nrf2 by fluorescence polarization assay; assay type: protein assay
Keap1/Nrf2, sequence (Q16236 whole entry, the tested form may be a part): as the sequence (Q16236 whole entry, looked up, the tested form may be a part) above
Keap1/Nrf2, sequence (Q14145 whole entry, the tested form may be a part): as the sequence (Q14145 whole entry, looked up, the tested form may be a part) above
In short: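 Competitive fluorescence polarization, dose-response format. Keap1 Kelch domain with fluorescein-labelled Nrf2 ETGE peptide FITC-β-DEETGEF-OH. EC50 derived from dose-response curves.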

Mus musculus = organism: Mus musculus; assay: Increase of Nrf2 protein level in mouse Hepa1c1c7 cells at 10 uM after 24 hrs by Western blot analysis; assay type: functional, cell-based
In short: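 Hepa1c1c7 cells incubated with test compounds at 10 µM for various exposure times, up to 24 h. Nrf2, HO-1 and NQO1 protein levels assessed by Western blot.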

Compound | fold change (FC) [1] | inhibition [2] | CD [3] | EC50 (Keap1/Nrf2) | Activity (Mus musculus)
NC(=O)c1cccc(-n2cc(-c3cccc([N+](=O)[O-])c3)nn2)c1 | 2.09 | 65.3% |  |  | 
O=[N+]([O-])c1cccc(-c2cn(-c3cccc(Cl)c3)nn2)c1 | 2.5 | 60.4% | 0.7 µM | 8.8 µM | 
N#Cc1cccc(-c2cn(-c3cccc(Cl)c3)nn2)c1 | 2.39 | 19.9% |  |  | 
NC(=O)c1cccc(-c2cn(-c3cccc([N+](=O)[O-])c3)nn2)c1 | 2.06 | 32% |  |  | 
O=C(O)c1cccc(-c2cn(-c3ccc([N+](=O)[O-])cc3)nn2)c1 | 1.14 | 82.3% |  |  | 
Cc1cccc(-n2cc(-c3cccc(-c4nnn[nH]4)c3)nn2)c1 | 0.88 | 30.4% |  |  | 
Ic1cccc(-n2cc(-c3cccc(-c4nnn[nH]4)c3)nn2)c1 | 1.03 | 51.5% |  |  | 
O=C(O)c1ccc(-c2cn(-c3ccc(C(=O)O)cc3)nn2)cc1 | 0.9 | 77.3% |  |  | 
O=[N+]([O-])c1ccc(-n2cc(-c3cccc([N+](=O)[O-])c3)nn2)cc1 | 3.38 | 74.8% |  |  | 
NC(=O)c1cccc(-c2cn(-c3cccc(C(N)=O)c3)nn2)c1 |  | 65.3% |  |  | 
O=C(O)c1ccc(-c2cn(-c3cccc([N+](=O)[O-])c3)nn2)cc1 | 1.06 | 87.5% |  |  | 
NC(=O)c1ccc(-n2cc(-c3cccc([N+](=O)[O-])c3)nn2)cc1 | 2.08 | 64.5% |  |  | 
NC(=O)c1cccc(-n2cc(-c3ccc([N+](=O)[O-])cc3)nn2)c1 | 0.98 | 62.2% |  |  | 
Cc1c(-c2cnccn2)ssc1=S |  |  | 10.2 µM |  | 
N#Cc1cccc(-c2cn(-c3cccc([N+](=O)[O-])c3)nn2)c1 | 2.1 | 59.4% |  |  | 
NC(=O)c1ccc(-n2cc(-c3cccc(C(=O)O)c3)nn2)cc1 | 0.91 | 87.6% |  |  | 
NC(=O)c1ccc(-n2cc(-c3ccc([N+](=O)[O-])cc3)nn2)cc1 | 1.07 | 46.1% |  |  | 
NC(=O)c1cccc(-c2cn(-c3ccc(C(=O)O)cc3)nn2)c1 | 0.81 | 70.7% |  |  | 
CN(C)c1cccc(-n2cc(-c3cccc([N+](=O)[O-])c3)nn2)c1 | 2.91 | 65.4% | 2 µM | 12.7 µM | 
Clc1cccc(-n2cc(-c3cccc(-c4nnn[nH]4)c3)nn2)c1 | 1.24 | 40.7% |  |  | 
N#Cc1cccc(-c2cn(-c3cccc(C#N)c3)nn2)c1 | 1.92 | 58.8% |  |  | 

Compound | fold change (FC) [1] | inhibition [2] | CD [3] | EC50 (Keap1/Nrf2) | Activity (Mus musculus)
CCOc1cccc(-n2cc(-c3cccc(C#N)c3)nn2)c1 | 1.3 | 24.5% |  |  | 
NC(=O)c1cccc(-n2cc(-c3ccc(C(=O)O)cc3)nn2)c1 | 0.95 | 15.4% |  |  | 
Cc1cccc(-n2cc(-c3cccc(C#N)c3)nn2)c1 | 1.69 | 49.7% |  |  | 
O=[N+]([O-])c1cccc(-n2cc(-c3cccc(-c4nnn[nH]4)c3)nn2)c1 | 1.75 | 71.1% |  |  | 
NC(=O)c1ccc(-c2cn(-c3cccc(C(N)=O)c3)nn2)cc1 | 1.02 | 43.7% |  |  | 
NC(=O)c1ccc(-c2cn(-c3ccc([N+](=O)[O-])cc3)nn2)cc1 | 1.02 |  |  |  | 
CCOc1cccc(-n2cc(-c3cccc(-c4nnn[nH]4)c3)nn2)c1 | 1.31 | 39.6% |  |  | 
O=C(O)c1ccc(-c2cn(-c3cccc(C(=O)O)c3)nn2)cc1 | 0.47 | 89.6% |  |  | 
CC(C)(C)c1cccc(-n2cc(-c3cccc([N+](=O)[O-])c3)nn2)c1 | 1.93 | 69.8% | > 10 µM | 37.8 µM | inactive
N#Cc1cccc(-c2cn(-c3ccc(C(=O)O)cc3)nn2)c1 | 0.98 | 52.8% |  |  | 
O=C(O)c1ccc(-n2cc(-c3cccc(-c4nnn[nH]4)c3)nn2)cc1 | 1 | 70% |  |  | 
NC(=O)c1cccc(-c2cn(-c3ccc([N+](=O)[O-])cc3)nn2)c1 | 1.05 | 48% |  |  | 
O=[N+]([O-])c1cccc(-c2cn(-c3cccc([N+](=O)[O-])c3)nn2)c1 | 2.3 | 81% |  | 11.5 µM | 
NC(=O)c1ccc(-c2cn(-c3cccc([N+](=O)[O-])c3)nn2)cc1 | 1.33 | 2.34% |  |  | 
O=C(O)c1cccc(-c2cn(-c3cccc(C(=O)O)c3)nn2)c1 | 0.86 | 82.3% |  |  | 
O=C(O)c1cccc(-n2cc(-c3cccc([N+](=O)[O-])c3)nn2)c1 | 0.83 | 80.1% | > 10 µM | 5 µM | 
O=C(O)c1cccc(-n2cc(-c3ccc([N+](=O)[O-])cc3)nn2)c1 | 0.66 | 61% |  |  | 
CSc1cccc(-n2cc(-c3cccc([N+](=O)[O-])c3)nn2)c1 | 2.95 | 77.7% |  | 38.5 µM | 
NC(=O)c1ccc(-n2cc(-c3ccc(C(=O)O)cc3)nn2)cc1 | 0.86 | 76.5% |  |  | 
CCOc1cccc(-n2cc(-c3cccc([N+](=O)[O-])c3)nn2)c1 | 2.48 | 69.3% |  | 11.3 µM | 
O=C(O)c1ccc(-n2cc(-c3cccc([N+](=O)[O-])c3)nn2)cc1 |  | 39.4% |  |  | 

Compound | fold change (FC) [1] | inhibition [2] | CD [3] | EC50 (Keap1/Nrf2) | Activity (Mus musculus)
O=C(O)c1ccc(-c2cn(-c3ccc([N+](=O)[O-])cc3)nn2)cc1 | 0.89 | 83.8% |  |  | 
O=C(O)c1cccc(-c2cn(-c3cccc([N+](=O)[O-])c3)nn2)c1 | 0.85 | 63.8% |  |  | 
O=C(O)c1ccc(-n2cc(-c3ccc([N+](=O)[O-])cc3)nn2)cc1 | 0.99 | 81.3% |  |  | 
NC(=O)c1ccc(-c2cn(-c3cccc(C(=O)O)c3)nn2)cc1 | 0.79 |  |  |  | 
O=[N+]([O-])c1ccc(-c2cn(-c3ccc([N+](=O)[O-])cc3)nn2)cc1 | 1 | 72.6% |  |  | 
O=[N+]([O-])c1cccc(-c2cn(-c3cccc(Br)c3)nn2)c1 | 2.94 | 68.2% | 1.2 µM | 24.5 µM | 
NC(=O)c1cccc(-c2cn(-c3cccc(C(=O)O)c3)nn2)c1 | 0.71 | 78.6% |  |  | 
O=[N+]([O-])c1cccc(-c2cn(-c3cccc(F)c3)nn2)c1 | 2.27 | 42.6% |  |  | 
N#Cc1cccc(-n2cc(-c3cccc([N+](=O)[O-])c3)nn2)c1 | 2.33 | 36.8% |  |  | 
O=[N+]([O-])c1cccc(-c2cn(-c3ccccc3)nn2)c1 | 1.95 | 66.9% | > 10 µM | 20.6 µM | 
O=[N+]([O-])c1ccc(-c2cn(-c3cccc([N+](=O)[O-])c3)nn2)cc1 | 1.81 | 46.5% |  |  | 
NC(=O)c1ccc(-c2cn(-c3ccc(C(=O)O)cc3)nn2)cc1 | 0.79 |  |  |  | 
c1cc(-c2cn(-c3cccc(-c4nnn[nH]4)c3)nn2)cc(-c2nnn[nH]2)c1 | 0.84 | 13.7% |  |  | 
COc1cccc(-n2cc(-c3cccc([N+](=O)[O-])c3)nn2)c1 | 2.56 | 68.2% | 4.7 µM | 15 µM | 
NC(=O)c1ccc(-c2cn(-c3ccc(C(N)=O)cc3)nn2)cc1 | 0.98 |  |  |  | 
N#Cc1cccc(-c2cn(-c3cccc(I)c3)nn2)c1 | 1.53 | 21.9% |  |  | 
NC(=O)c1cccc(-n2cc(-c3cccc(C(=O)O)c3)nn2)c1 | 1.07 | 96.3% |  |  | 
O=[N+]([O-])c1cccc(-c2cn(-c3ccc4c(c3)OCO4)nn2)c1 | 2.24 | 67.2% |  | 15 µM | 
O=[N+]([O-])c1cccc(-c2cn(-c3cccc(C(F)(F)F)c3)nn2)c1 | 2.54 | 66.9% |  | 22.6 µM | 
